Experimental data as given in ChEMBL document CHEMBL3797157, “Antifungal Quinoline Alkaloids from Waltheria indica” (J Nat Prod, 2016).
Values after ≈ are worked out from the molar mass of the structure shown. Active and inactive are the calls of the source. The calls are words filed in the database; no cut-off is given here.

Columns and labels:
[1] = Selectivity index, ratio of IC50 for human HeLa cells to MIC for Candida albicans CAF2-1
Procedure, shortened: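 SI = HeLa IC50 (SRB assay, 48 h) divided by the C. albicans CAF2-1 MIC (YNB pH 4.6, 24 h, 34 °C broth microdilution).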

[2] = tested on: Candida albicans; assay: Antibiofilm activity against Candida albicans CAF2-1 assessed as reduction in metabolic activity after 48 hrs by XTT assay; type: functional; conditions: CAF2-1, 48 h
[3] = tested on: Candida parapsilosis; assay: Antimicrobial activity against Candida parapsilosis ATCC 22019 after 24 hrs by two fold serial dilution method; type: functional; conditions: Lodderomyces parapsilosis, ATCC 22019, 24 h
Procedure, shortened: (§1)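 Broth microdilution per EUCAST. Yeasts diluted to 2 × 10^5 cells/mL in YNB with 2% glucose, pH 4.6. Compound stocks 10 mg/mL in DMSO, twofold serial dilutions, 1% DMSO final. Drug-free and sterility controls included. Incubated 24 h at 34 °C. MIC is the lowest concentration giving OD450 ≤50% of the compound-free culture. For S. cerevisiae, YNB was supplemented with Complete Supplement Mixture.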

[4] = tested on: Saccharomyces cerevisiae; assay: Antimicrobial activity against Saccharomyces cerevisiae BY4741 after 24 hrs by two fold serial dilution method; type: functional; conditions: BY4741, 24 h; procedure, shortened: as §1
[5] = tested on: Escherichia coli; assay: Antimicrobial activity against Escherichia coli; type: functional
[6] = tested on: Candida tropicalis; assay: Antimicrobial activity against Candida tropicalis ATCC 75 after 24 hrs by two fold serial dilution method; type: functional; conditions: ATCC 75, 24 h; procedure, shortened: as §1
[7] = tested on: HeLa; assay: Cytotoxicity against human HeLa cells after 48 hrs by SRB assay; type: cell-based
Procedure, shortened: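 Sulforhodamine B assay in HeLa cells (DMEM + 10% FBS, 37 °C, 5% CO2), seeded at 10^4 cells/well. After 24 h, cells were PBS-washed and exposed to twofold dilutions from 100 μg/mL for 48 h. A day-1 plate was fixed as baseline. OD492 growth = (treated d3 − d1)/(DMSO d3 − d1) × 100. IC50 was obtained by dose–response curve fitting.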

[8] = tested on: Nakaseomyces glabratus; assay: Antimicrobial activity against Candida glabrata after 24 hrs by two fold serial dilution method; type: functional; procedure, shortened: as §1
[9] = tested on: Pseudomonas aeruginosa; assay: Antimicrobial activity against Pseudomonas aeruginosa; type: functional
[10] = tested on: Pichia kudriavzevii; assay: Antimicrobial activity against Candida krusei ATCC 6258 after 24 hrs by two fold serial dilution method; type: functional; conditions: ATCC 6258, 24 h; procedure, shortened: as §1
[11] = tested on: Candida albicans; assay: Antimicrobial activity against Candida albicans CAF2-1 after 24 hrs by two fold serial dilution method; type: functional; conditions: CAF2-1, 24 h; procedure, shortened: as §1
[12] = tested on: Staphylococcus aureus; assay: Antimicrobial activity against Staphylococcus aureus; type: functional
[13] = tested on: Candida albicans; assay: Antimicrobial activity against Candida albicans CAF2-1 assessed as breakage zones of plasmic membrane at 1 ug/ml after 18 hrs by uranyl acetate/lead citrate staining based transmission electron microscopy; type: functional, organism-based
Procedure, shortened: (§2)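 CAF2-1 grown in YNB pH 4.6 at 37 °C for 2 h. Compound (1 mg/mL DMSO stock) then added at 1 or 2 μg/mL. DMSO-treated and untreated controls. Samples taken at 4 and 18 h and pelleted. Prefixed in 3% glutaraldehyde–2% paraformaldehyde in 0.07 M phosphate pH 7, postfixed in 1% OsO4, ethanol-dehydrated and embedded in LR White. 0.08 μm sections stained with uranyl acetate/lead citrate and viewed by TEM.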

[14] = tested on: Candida albicans; assay: Antimicrobial activity against Candida albicans CAF2-1 assessed as accumulation of dark corpuscles in nucleus at 2 ug/ml after 4 hrs by uranyl acetate/lead citrate staining based transmission electron microscopy; type: functional, organism-based; procedure, shortened: as §2
[15] = tested on: Candida albicans; assay: Antimicrobial activity against Candida albicans CAF2-1 assessed as cytoplasmic content disorganization at 2 ug/ml after 18 hrs by uranyl acetate/lead citrate staining based transmission electron microscopy; type: functional, organism-based; procedure, shortened: as §2
[16] = tested on: Candida albicans; assay: Antimicrobial activity against Candida albicans CAF2-1 assessed as cytoplasmic content disorganization at 1 ug/ml after 18 hrs by uranyl acetate/lead citrate staining based transmission electron microscopy; type: functional, organism-based; procedure, shortened: as §2
[17] = tested on: Candida albicans; assay: Antimicrobial activity against Candida albicans CAF2-1 assessed as punctual disruption of nuclear membrane at 2 ug/ml after 4 hrs by uranyl acetate/lead citrate staining based transmission electron microscopy; type: functional, organism-based; procedure, shortened: as §2
[18] = tested on: Candida albicans; assay: Antimicrobial activity against Candida albicans CAF2-1 assessed as accumulation of dark corpuscles in nucleus at 1 ug/ml after 4 hrs by uranyl acetate/lead citrate staining based transmission electron microscopy; type: functional, organism-based; procedure, shortened: as §2
[19] = tested on: Candida albicans; assay: Antimicrobial activity against Candida albicans CAF2-1 assessed as punctual disruption of nuclear membrane at 1 ug/ml after 4 hrs by uranyl acetate/lead citrate staining based transmission electron microscopy; type: functional, organism-based; procedure, shortened: as §2
[20] = tested on: Candida albicans; assay: Antimicrobial activity against Candida albicans CAF2-1 assessed as breakage zones of plasmic membrane at 2 ug/ml after 18 hrs by uranyl acetate/lead citrate staining based transmission electron microscopy; type: functional, organism-based; procedure, shortened: as §2

SMILES | Selectivity Index [1] | MIC [2] [µg/mL] | MIC [3] [µg/mL] | MIC [4] [µg/mL] | MIC [5] [µg/mL] | MIC [6] [µg/mL] | IC50 [7] [µg/mL] | MIC [8] [µg/mL] | MIC [9] [µg/mL] | MIC [10] [µg/mL] | MIC [11] [µg/mL] | MIC [12] [µg/mL] | Activity [13] | Activity [14] | Activity [15] | Activity [16] | Activity [17] | Activity [18] | Activity [19] | Activity [20]
COc1c(C)[nH]c2c(c1=O)[C@@H](CCCCCc1ccccc1)CC[C@H]2OC | 0.4 | 32 (≈ 86.6 µM) | > 32 | > 32 | > 32 | > 32 | 11.9 (≈ 32.2 µM) | > 32 | > 32 | > 32 | 32 (≈ 86.6 µM) | > 32 | – | – | – | – | – | – | – | –
CCCCCCCC[C@@H]1CCCc2[nH]c(C)c(OC)c(=O)c21 | 1.5 | 32 (≈ 105 µM) | 32 (≈ 105 µM) | > 32 | > 32 | > 32 | 24.7 (≈ 80.9 µM) | > 32 | > 32 | 32 (≈ 105 µM) | 16 (≈ 52.4 µM) | > 32 | – | – | – | – | – | – | – | –
COc1c(C)n(OC)c2c(c1=O)[C@@H](CCCCCc1ccccc1)CCC2 | 0.3 | 32 (≈ 86.6 µM) | 2 (≈ 5.41 µM) | 16 (≈ 43.3 µM) | > 32 | 32 (≈ 86.6 µM) | 9.5 (≈ 25.7 µM) | 32 (≈ 86.6 µM) | > 32 | 32 (≈ 86.6 µM) | 32 (≈ 86.6 µM) | > 32 | Active | Active | Active | Active | Active | Active | Active | Active
CCCCCCCCc1ccc(OC)c2[nH]c(C)c(OC)c(=O)c12 | 1.8 | 16 (≈ 48.3 µM) | > 32 | > 32 | > 32 | > 32 | 14.4 (≈ 43.4 µM) | > 32 | > 32 | > 32 | 8 (≈ 24.1 µM) | > 32 | – | – | – | – | – | – | – | –
OC(Cn1cncn1)(Cn1cncn1)c1ccc(F)cc1F [FLUCONAZOLE] | >200 | > 256 | 4 (≈ 13.1 µM) | 16 (≈ 52.2 µM) | – | 4 (≈ 13.1 µM) | > 100 | > 128 | – | 32 (≈ 104 µM) | 0.5 (≈ 1.63 µM) | – | – | – | – | – | – | – | – | –
CC[C@H](C)C[C@H](C)CCCCCCCCC(=O)N[C@H]1C[C@@H](O)[C@@H](NCCN)NC(=O)[C@@H]2[C@@H](O)CCN2C(=O)[C@H]([C@H](O)CCN)NC(=O)[C@H]([C@H](O)[C@@H](O)c2ccc(O)cc2)NC(=O)[C@@H]2C[C@@H](O)CN2C(=O)[C@H]([C@@H](C)O)NC1=O [CASPOFUNGIN] | >400 | 0.1 (≈ 0.0915 µM) | 1 (≈ 0.915 µM) | 0.3 (≈ 0.274 µM) | – | 0.5 (≈ 0.457 µM) | > 100 | 0.1 (≈ 0.0915 µM) | – | 0.1 (≈ 0.0915 µM) | 0.3 (≈ 0.274 µM) | – | – | – | – | – | – | – | – | –
CCCCCCCC[C@H]1CCCc2c1c(=O)c(OC)c(C)n2OC | 1 | 16 (≈ 47.7 µM) | 2 (≈ 5.96 µM) | 16 (≈ 47.7 µM) | > 32 | 32 (≈ 95.4 µM) | 16.1 (≈ 48 µM) | 32 (≈ 95.4 µM) | > 32 | 16 (≈ 47.7 µM) | 16 (≈ 47.7 µM) | > 32 | – | – | – | – | – | – | – | –
CCCCCCCC[C@H]1CC[C@@H](O)c2[nH]c(C)c(OC)c(=O)c21 | 1.6 | 16 (≈ 49.8 µM) | > 32 | > 32 | – | > 32 | 50 (≈ 156 µM) | > 32 | – | 32 (≈ 99.5 µM) | 32 (≈ 99.5 µM) | – | – | – | – | – | – | – | – | –
CCCCCCCC[C@@H]1CCCc2c1c(=O)c(OC)c(CO)n2OC | 0.8 | 16 (≈ 45.5 µM) | > 32 | > 32 | > 32 | > 32 | 26.6 (≈ 75.7 µM) | > 32 | > 32 | > 32 | 32 (≈ 91 µM) | > 32 | – | – | – | – | – | – | – | –
CCCCCCCC[C@H]1CC[C@@H](OC)c2[nH]c(C)c(OC)c(=O)c21 | 5 | 8 (≈ 23.8 µM) | > 32 | > 32 | > 32 | > 32 | 20 (≈ 59.6 µM) | > 32 | > 32 | > 32 | 4 (≈ 11.9 µM) | > 32 | Active | Active | Active | Active | Active | Active | Active | Active
CCCCCCCC[C@H]1CCC(=O)c2[nH]c(C)c(OC)c(=O)c21 | 0.7 | 16 (≈ 50.1 µM) | 4 (≈ 12.5 µM) | > 32 | > 32 | > 32 | 23.4 (≈ 73.3 µM) | > 32 | > 32 | 16 (≈ 50.1 µM) | 32 (≈ 100 µM) | > 32 | – | – | – | – | – | – | – | –
CCCCCCCC[C@@H]1CCCc2[nH]c(CO)c(OC)c(=O)c21 | 0.8 | 16 (≈ 49.8 µM) | > 32 | > 32 | – | > 32 | 24.4 (≈ 75.9 µM) | > 32 | – | 32 (≈ 99.5 µM) | 32 (≈ 99.5 µM) | – | – | – | – | – | – | – | – | –
